ChEMBL document CHEMBL1142719 (J Med Chem, 2005)

How the values were obtained:
[1] = molecular target: T1, Adenosine receptor A3 (Homo sapiens) (UniProt P0DMS8); test: Relative activation of human Adenosine A3 receptor expressed in CHO cells at 10 uM treatment compared to 10 uM Cl-IB-MECA; assay type: functional, cell-based
T1 sequence (whole entry): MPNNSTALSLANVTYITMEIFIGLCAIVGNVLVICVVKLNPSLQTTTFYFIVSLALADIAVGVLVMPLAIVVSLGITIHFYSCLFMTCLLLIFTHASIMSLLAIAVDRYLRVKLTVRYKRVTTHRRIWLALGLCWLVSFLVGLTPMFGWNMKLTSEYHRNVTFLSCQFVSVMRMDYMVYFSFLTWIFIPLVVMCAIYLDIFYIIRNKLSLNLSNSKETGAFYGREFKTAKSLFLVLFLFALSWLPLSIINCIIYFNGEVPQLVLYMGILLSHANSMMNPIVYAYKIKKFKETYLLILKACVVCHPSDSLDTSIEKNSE

Adenosine receptor A1 = molecular target: T2, Adenosine receptor A1 (Homo sapiens, UniProt P30542); test: Inhibition of [3H]R-PIA binding to human Adenosine A1 receptor expressed in CHO cells; assay type: cell-based
T2 sequence (P30542 whole entry): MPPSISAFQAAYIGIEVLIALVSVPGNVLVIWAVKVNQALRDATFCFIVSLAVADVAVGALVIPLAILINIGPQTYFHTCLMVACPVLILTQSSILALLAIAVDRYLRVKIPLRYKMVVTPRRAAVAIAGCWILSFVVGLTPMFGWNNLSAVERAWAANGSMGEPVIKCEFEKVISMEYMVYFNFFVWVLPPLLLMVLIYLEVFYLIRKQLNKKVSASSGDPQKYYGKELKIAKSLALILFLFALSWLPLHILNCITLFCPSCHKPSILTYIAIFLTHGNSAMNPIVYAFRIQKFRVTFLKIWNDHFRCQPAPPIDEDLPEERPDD

Adenosine receptor A3 [2] = molecular target: T3, Adenosine receptor A3 (Homo sapiens, UniProt P0DMS8); test: Inhibition of [125I]-AB-MECA binding to human Adenosine A3 receptor expressed in CHO cells; assay type: cell-based
T3 sequence (P0DMS8 whole entry): T1 sequence (whole entry)

Adenosine receptor A2a [3] = molecular target: T4, Adenosine receptor A2a (Homo sapiens, UniProt P29274); test: Displacement of [3H]-CGS- 21680 from human Adenosine A2A receptor expressed in CHO cells at 10 uM; assay type: cell-based
Summary of the method: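 Human A2A receptor stably expressed in adherent CHO cells. Competition binding used [3H]CGS 21680 as the radioligand.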

Adenosine receptor A2a [4] = molecular target: T4, Adenosine receptor A2a; test: Inhibition of [3H]-CGS- 21680 binding to human Adenosine A2A receptor expressed in CHO cells; assay type: cell-based
[5] = molecular target: T5, Adenosine receptor A2b (Homo sapiens) (UniProt P29275); test: Relative activation of human Adenosine A2B receptor at 10 uM treatment compared to 10 uM Cl-IB-MECA; assay type: functional
T5 sequence (whole entry): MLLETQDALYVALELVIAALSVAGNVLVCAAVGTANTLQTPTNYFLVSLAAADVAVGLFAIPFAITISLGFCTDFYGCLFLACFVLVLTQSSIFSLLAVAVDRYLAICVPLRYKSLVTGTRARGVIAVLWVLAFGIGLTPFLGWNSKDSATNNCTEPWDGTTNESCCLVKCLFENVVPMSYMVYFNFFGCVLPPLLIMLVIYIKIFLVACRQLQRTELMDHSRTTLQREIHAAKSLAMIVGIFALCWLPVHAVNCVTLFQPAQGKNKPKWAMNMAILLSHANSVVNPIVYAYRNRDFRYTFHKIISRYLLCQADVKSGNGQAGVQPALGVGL

Adenosine receptor A3 [6] = molecular target: T6, Adenosine receptor A3 (Rattus norvegicus, UniProt P28647); test: Inhibition of [125I]AB-MECA binding to rat Adenosine A3 receptor expressed in CHO cells; assay type: cell-based
T6 sequence (P28647 whole entry): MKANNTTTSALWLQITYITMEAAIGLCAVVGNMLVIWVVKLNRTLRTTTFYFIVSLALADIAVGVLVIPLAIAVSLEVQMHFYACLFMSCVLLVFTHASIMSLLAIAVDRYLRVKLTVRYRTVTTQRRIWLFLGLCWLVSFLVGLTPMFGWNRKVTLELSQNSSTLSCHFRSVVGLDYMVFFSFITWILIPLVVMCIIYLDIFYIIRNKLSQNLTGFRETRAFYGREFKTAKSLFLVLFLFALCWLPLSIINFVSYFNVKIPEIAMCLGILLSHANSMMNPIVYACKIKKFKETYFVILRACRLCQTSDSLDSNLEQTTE

T4 sequence (P29274 whole entry): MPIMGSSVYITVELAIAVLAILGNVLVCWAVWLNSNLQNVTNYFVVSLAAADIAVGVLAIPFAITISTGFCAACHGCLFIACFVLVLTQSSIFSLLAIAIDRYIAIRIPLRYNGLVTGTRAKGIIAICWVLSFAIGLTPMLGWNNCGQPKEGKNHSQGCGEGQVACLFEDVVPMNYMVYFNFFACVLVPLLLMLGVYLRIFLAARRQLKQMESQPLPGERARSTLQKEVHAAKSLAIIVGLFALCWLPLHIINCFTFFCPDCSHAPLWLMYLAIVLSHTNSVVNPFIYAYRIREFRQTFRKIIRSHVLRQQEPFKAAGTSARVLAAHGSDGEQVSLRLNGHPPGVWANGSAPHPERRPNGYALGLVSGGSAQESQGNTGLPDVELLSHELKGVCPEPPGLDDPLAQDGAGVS

Row | Activation [1] [%] | Displacement (Adenosine receptor A2a [3]) [%] | Ki (Adenosine receptor A2a [4]) [nM] | Activation [5] [%] | Ki (Adenosine receptor A3 [6]) [nM] | SMILES | Ki (Adenosine receptor A1) [nM] | Ki (Adenosine receptor A3 [2]) [nM] | Inhibition (Adenosine receptor A1; cho) [%]
1 | 3 |  | 1600 |  |  | OC[C@@]12C[C@@H]1[C@@H](n1cnc3c(NCc4cccc(I)c4)nc(Cl)nc31)[C@H](O)[C@@H]2O | 65 | 1.9 | 
2 |  |  | 800 |  |  | CNC(=O)[C@]12C[C@@H]1[C@@H](n1cnc3c(NCc4cc(Cl)ccc4OCC(N)=O)nc(Cl)nc31)[C@H](O)[C@@H]2O |  |  | 
3 |  |  | 430 | 46 |  | CNC(=O)[C@]12C[C@@H]1[C@@H](n1cnc3c(NCc4cc(I)ccc4OC)nc(Cl)nc31)[C@H](O)[C@@H]2O |  |  | 
4 |  |  |  | 0 |  | CNC(=O)[C@H]1O[C@@H](n2cnc3c(NCc4cccc(I)c4)nc(Cl)nc32)[C@H](O)[C@@H]1O |  |  | 
5 |  |  | 5100 | 28 |  | CNC(=O)[C@]12C[C@@H]1[C@@H](n1cnc3c(NCc4cccc(F)c4)nc(Cl)nc31)[C@H](O)[C@@H]2O |  |  | 
6 | 13 |  | 860 |  |  | OC[C@@]12C[C@@H]1[C@@H](n1cnc3c(NCc4cccc(I)c4)ncnc31)[C@H](O)[C@@H]2O | 35 | 9.2 | 
7 |  |  | 3700 | 46 |  | CNC(=O)[C@]12C[C@@H]1[C@@H](n1cnc3c(NCc4cccc(C)c4)nc(Cl)nc31)[C@H](O)[C@@H]2O |  |  | 
8 | 0 |  |  | 16 |  | OC[C@H]1O[C@@H](n2cnc3c(NCc4cccc(I)c4)nc(Cl)nc32)[C@H](O)[C@@H]1O | 17 |  | 
9 |  |  | 4800 | 48 |  | CNC(=O)[C@]12C[C@@H]1[C@@H](n1cnc3c(NC4CC4c4ccccc4)nc(Cl)nc31)[C@H](O)[C@@H]2O (stereo not given in full) |  |  | 
10 |  | 17 |  |  |  | CNC(=O)[C@]12C[C@@H]1[C@@H](n1cnc3c(NC)nc(N)nc31)[C@H](O)[C@@H]2O |  |  | 
11 |  |  | 480 | 58 |  | CNC(=O)[C@]12C[C@@H]1[C@@H](n1cnc3c(NCc4cc(I)ccc4Cl)nc(Cl)nc31)[C@H](O)[C@@H]2O |  |  | 
12 |  |  | 1100 |  |  | CNC(=O)[C@]12C[C@@H]1[C@@H](n1cnc3c(NCc4ccc(N)c(I)c4)nc(Cl)nc31)[C@H](O)[C@@H]2O |  |  | 
13 |  |  | 1300 | 32 |  | CNC(=O)[C@]12C[C@@H]1[C@@H](n1cnc3c(NCc4cc(Cl)ccc4Cl)nc(Cl)nc31)[C@H](O)[C@@H]2O |  |  | 
14 | 100 |  |  |  |  | CNC(=O)[C@@]12C[C@@H]1[C@@H](n1cnc3c(NCc4cccc(I)c4)nc(Cl)nc31)[C@H](O)[C@@H]2O |  |  | 
15 |  |  | 1200 | 37 |  | CNC(=O)[C@@]12C[C@@H]1[C@@H](n1cnc3c(NCc4cc(Cl)ccc4OC)nc(Cl)nc31)[C@H](O)[C@@H]2O |  |  | 
16 |  | 43 |  |  |  | CNC(=O)[C@]12C[C@@H]1[C@@H](n1cnc3c(NCc4cccc(Cl)c4)nc(I)nc31)[C@H](O)[C@@H]2O |  |  | 
17 |  |  | 3800 | 24 |  | CNC(=O)[C@]12C[C@@H]1[C@@H](n1cnc3c(NCc4ccccc4C)nc(Cl)nc31)[C@H](O)[C@@H]2O |  |  | 
18 |  | 28 |  | 22 |  | CNC(=O)[C@]12C[C@@H]1[C@@H](n1cnc3c(NCc4ccc(N)cc4)nc(Cl)nc31)[C@H](O)[C@@H]2O |  |  | 
19 |  | 33 |  | 4 |  | CNC(=O)C12C[C@@H]1[C@@H](n1cnc3c(NCc4cccnc4)nc(Cl)nc31)[C@H](O)[C@@H]2O (single isomer, unassigned) |  |  | 
20 | 104 | 6 |  |  |  | CNC(=O)[C@@]12C[C@@H]1[C@@H](n1cnc3c(NC)nc(Cl)nc31)[C@H](O)[C@@H]2O |  |  | 
21 | 100 |  |  |  |  | CNC(=O)[C@@]12C[C@@H]1[C@@H](n1cnc3c(NCc4cccc(I)c4)ncnc31)[C@H](O)[C@@H]2O |  |  | 

Second part, the molecule before the results:

Row | SMILES | Activation [1] [%] | Displacement (Adenosine receptor A2a [3]) [%] | Ki (Adenosine receptor A2a [4]) [nM] | Activation [5] [%] | Ki (Adenosine receptor A3 [6]) [nM] | Ki (Adenosine receptor A1) [nM] | Ki (Adenosine receptor A3 [2]) [nM] | Inhibition (Adenosine receptor A1; cho) [%]
22 | CNC(=O)[C@]12C[C@@H]1[C@@H](n1cnc3c(NCc4cccc(Cl)c4)nc(SC)nc31)[C@H](O)[C@@H]2O | 100 | 52 |  |  |  | 610 | 1.5 | 
23 | COc1ccc(Cl)cc1CNc1ncnc2c1ncn2[C@@H]1O[C@H](CO)[C@@H](O)[C@H]1O |  |  | 400 | 57 |  |  |  | 
24 | CNc1nc(N)nc2c1ncn2[C@@H]1O[C@H](CO)[C@@H](O)[C@H]1O | 98 | 15 |  | 11 | > 10000 |  |  | 
25 | CNC(=O)[C@]12C[C@@H]1[C@@H](n1cnc3c(NCc4cccc(Br)c4)nc(Cl)nc31)[C@H](O)[C@@H]2O | 100 |  | 1300 | 38 | 0.76 | 270 | 0.38 | 
26 | CNC(=O)[C@H]1O[C@@H](n2cnc3c(NCc4cccc(I)c4)ncnc32)[C@H](O)[C@@H]1O |  |  |  | 0 |  |  |  | 
27 | OC[C@H]1O[C@@H](n2cnc3c(NC4CC4c4ccccc4)ncnc32)[C@H](O)[C@@H]1O (stereo not given in full) | 101 |  | 2500 | 26 | 400 |  |  | 
28 | CNC(=O)[C@]12C[C@@H]1[C@@H](n1cnc3c(NCC(c4ccccc4)c4ccccc4)nc(Cl)nc31)[C@H](O)[C@@H]2O | 107 |  | 1600 | 46 | 10 | 1300 | 0.69 | 
29 | OC[C@H]1O[C@@H](n2cnc3c(NCC(c4ccccc4)c4ccccc4)ncnc32)[C@H](O)[C@@H]1O | 0 |  |  | 70 | 540 |  |  | 
30 | CNC(=O)[C@@]12C[C@@H]1[C@@H](n1cnc3c(NCc4cccc(Cl)c4)nc(Cl)nc31)[C@H](O)[C@@H]2O |  |  | 2300 | 38 | 1 | 260 |  | 
31 | OC[C@H]1O[C@@H](n2cnc3c(NCc4cccnc4)ncnc32)[C@H](O)[C@@H]1O | 100 |  | 2300 |  | 290 | 42 | 4.5 | 
32 | CNC(=O)[C@]12C[C@@H]1[C@@H](n1cnc3c(NCc4cc(C#CCO)ccc4Cl)nc(Cl)nc31)[C@H](O)[C@@H]2O | 108 | 12 |  | 6 |  |  | 217 | 14
33 | CNC(=O)[C@]12C[C@@H]1[C@@H](n1cnc3c(NCc4cc(Cl)ccc4OCc4ccccc4)nc(Cl)nc31)[C@H](O)[C@@H]2O | 110 |  | 850 | 49 | 11 | 1200 | 5.2 | 
34 | OC[C@H]1O[C@@H](n2cnc3c(NCc4cccc(Cl)c4)ncnc32)[C@H](O)[C@@H]1O | 80 |  |  |  | 35 |  | 4.4 | 
35 | CNC(=O)[C@]12C[C@@H]1[C@@H](n1cnc3c(NCc4cc(OC)ccc4OC)nc(Cl)nc31)[C@H](O)[C@@H]2O | 107 | 52 |  | 0 |  | 1600 | 1.4 | 
36 | Cc1ccccc1CNc1ncnc2c1ncn2[C@@H]1O[C@H](CO)[C@@H](O)[C@H]1O | 100 |  |  |  | 38 |  |  | 
37 | CNC(=O)[C@]12C[C@@H]1[C@@H](n1cnc3c(NCc4cccc(C#CCO)c4)nc(Cl)nc31)[C@H](O)[C@@H]2O |  | 56 |  | 28 |  |  |  | 
38 | OC[C@H]1O[C@@H](n2cnc3c(NCc4cccc(I)c4)ncnc32)[C@H](O)[C@@H]1O | 46 |  |  | 58 |  | 7.4 |  | 
39 | CNc1ncnc2c1ncn2[C@@H]1O[C@H](CO)[C@@H](O)[C@H]1O |  | 17 |  | 16 | 6400 | 6000 | 9.3 | 
